These results are taken from ChEMBL document CHEMBL1240483, “Novel N-phenyl dichloroacetamide derivatives as anticancer reagents: design, synthesis and biological evaluation” (Eur J Med Chem, 2010).

A word on the pIC50: it is −log10 of the IC50, conventionally taken in molar units. Lower therefore signals a large IC50. The LD50 is the dose at which mortality reaches 50%.

Data set [1] deals with A549. Nature of the data set: Anticancer activity against human A549 cells after 72 hrs by MTT assay. The class given is functional, cell-based. The note with it: A549, 72 h. Summed up:
(§1)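 Cells seeded at 3000/well and grown 24 h: A549 in F12-K, BGC-823, KB and BEL-7402 in RPMI 1640, all with 10% FBS at 37 °C in 5% CO2. Drug added at 10 concentrations from 4×10^-4 to 1×10^-7 M and incubated 72 h. MTT added for 4 h at 37 °C, then SDS/isobutanol/HCl lysis overnight. A570 read. IC50 from three independent tests.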

For the next data set, the system named is KB. Put plainly: Anticancer activity against human KB cells after 72 hrs by MTT assay. The class given is functional, cell-based. In short, it runs like this: as §1
(Tetrazolium assays rely on reduction of a dye to a coloured formazan, in cell work by metabolically active cells.)

A further data set relates to Bel-7402. Nature of the data set: Anticancer activity against human Bel7402 cells after 72 hrs by MTT assay. To be noted: Bel-7402, 72 h. The class given is functional, cell-based. Summed up:
as §1

A short description of data set [2]: Toxicity in intragastrically administered Kunming mouse after 14 days. The class given is organism-based. To be noted: in vivo, po.
The next data set relates to BGC-823. Nature of the data set: Anticancer activity against human BGC823 cells after 72 hrs by MTT assay. The class given is functional, cell-based. The note with it: BGC-823, 72 h. Summed up: as §1
Data set [3] has as its system A549. Put plainly: Induction of apoptosis in human A549 cells assessed as early apoptotic cells at 30 uM after 24 hrs by annexin-V/propidium iodide based FACS analysis. The class given is functional. Summed up:
(§2)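 A549 cells (F12-K, 10% FBS, 37 °C, 5% CO2) treated at 0, 10, 15 or 30 μM for 24 or 48 h, then trypsinized and resuspended in PBS. Stained with Annexin V-FITC/PI kit and analysed by flow cytometry. Early apoptotic cells counted in the Q4 quadrant.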
In general terms: A flow cytometer gives signals particle by particle.

The test system of data set [4] is A549. Put plainly: Induction of apoptosis in human A549 cells assessed as early apoptotic cells at 15 uM after 24 hrs by annexin-V/propidium iodide based FACS analysis. The class given is functional. Summed up: as §2
The test system of data set [5] is A549. Nature of the data set: Induction of apoptosis in human A549 cells assessed as early apoptotic cells at 10 uM after 24 hrs by annexin-V/propidium iodide based FACS analysis. The class given is functional. Summed up:
as §2

The subject of data set [6] is A549. Nature of the data set: Induction of apoptosis in human A549 cells assessed as early apoptotic cells at 30 uM after 48 hrs by annexin-V/propidium iodide based FACS analysis. The class given is functional. In short, it runs like this:
as §2

Data set [7] deals with A549. Nature of the data set: Induction of apoptosis in human A549 cells assessed as early apoptotic cells at 15 uM after 48 hrs by annexin-V/propidium iodide based FACS analysis. The class given is functional. In short, it runs like this: as §2
Data set [8] relates to A549. Put plainly: Induction of apoptosis in human A549 cells assessed as early apoptotic cells at 10 uM after 48 hrs by annexin-V/propidium iodide based FACS analysis. The class given is functional. In short, it runs like this:
as §2

Data set [9] deals with A549. Nature of the data set: Induction of apoptosis in human A549 cells assessed as late apoptotic cells at 30 uM after 24 hrs by annexin-V/propidium iodide based FACS analysis. The class given is functional. Summed up:
(§3)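 A549 cells grown in F12-K with 10% FBS at 37 °C under 5% CO2. Exposed for 24 or 48 h to 0, 10, 15 or 30 μM, then trypsinized, pelleted and stained with Annexin V-FITC/PI for flow cytometry. Late apoptotic cells taken as the Q2 quadrant.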

Data set [10] deals with A549. Put plainly: Induction of apoptosis in human A549 cells assessed as late apoptotic cells at 15 uM after 24 hrs by annexin-V/propidium iodide based FACS analysis. The class given is functional. Summed up: as §3
Data set [11] has as its system A549. Nature of the data set: Induction of apoptosis in human A549 cells assessed as late apoptotic cells at 10 uM after 24 hrs by annexin-V/propidium iodide based FACS analysis. The class given is functional. Summed up: as §3
In data set [12] the test system is A549. Put plainly: Induction of apoptosis in human A549 cells assessed as late apoptotic cells at 30 uM after 48 hrs by annexin-V/propidium iodide based FACS analysis. The class given is functional. Summed up: as §3
For data set [13], the system named is A549. Nature of the data set: Induction of apoptosis in human A549 cells assessed as late apoptotic cells at 15 uM after 48 hrs by annexin-V/propidium iodide based FACS analysis. The class given is functional. Summed up:
as §3

The test system of data set [14] is A549. Put plainly: Induction of apoptosis in human A549 cells assessed as late apoptotic cells at 10 uM after 48 hrs by annexin-V/propidium iodide based FACS analysis. The class given is functional. Summed up: as §3

pIC50: −log10 of the molar value.

`O=C(Nc1ccccc1)C(Cl)Cl` gave a negative-log IC50 (pIC50) in the data set with A549 [1] of 3.89.

Consider `O=C(Nc1ccccc1F)C(Cl)Cl`, for which the pIC50 in the data set with A549 [1] was 4.06.

In the case of `O=C(Nc1ccccc1Br)C(Cl)Cl`, the figures for the pIC50 with KB, with A549 [1] and with Bel-7402 were 4.17, 4.43 and 4.42, respectively.

Take `O=C(Nc1ccccc1[N+](=O)[O-])C(Cl)Cl`: the pIC50 was 3.60 with KB, 3.70 in the data set with A549 [1] and 3.71 in the data set on Bel-7402.

The molecule `O=C(Nc1ccccc1NC(=O)C(Cl)Cl)C(Cl)Cl` had a pIC50 in the data set on A549 [1] of 3.88.

`Cc1cccc(NC(=O)C(Cl)Cl)c1` gave a negative-log IC50 (pIC50) with A549 [1] of 4.39.

As for `O=C(Nc1cccc(Cl)c1)C(Cl)Cl`, the pIC50 with A549 [1] was 4.83; in the data set on Bel-7402, 4.35. This molecule also yielded an LD50 at 336 h in [2] of 4550 mg/kg.

Regarding `O=C(Nc1cccc(Br)c1)C(Cl)Cl`, the pIC50 is 4.02 in the data set with BGC-823, 5.09 with KB, 5.11 with A549 [1] and 5.11 with Bel-7402.

Regarding `O=C(Nc1cccc(I)c1)C(Cl)Cl`, the pIC50 in the data set on BGC-823 is 4.23; in the data set on KB it was 5.28; in the data set on A549 [1], 5.32; in the data set with Bel-7402, 5.27. The Activity with A549 [3] was 15.2%; in the data set with A549 [4], 9.2%; with A549 [5], 10.8%; with A549 [6], 10.6%; with A549 [7], 8.7%; with A549 [8] it was 7.8%. Also, the Activity turned out to be 20.3% in the data set on A549 [9]; 19.3% with A549 [10]; 8.6% in the data set with A549 [11]; 35.6% in the data set with A549 [12]; 22.6% in the data set with A549 [13]; 17.6% with A549 [14]. For the same molecule, the median lethal dose (LD50) at 336 h in data set [2] worked out at 1120 mg/kg.

Turning to `N#Cc1cccc(NC(=O)C(Cl)Cl)c1`, the negative-log IC50 (pIC50) in the data set with KB was 4.22; with A549 [1], 4.18; with Bel-7402 it was 4.32.

On to `C#Cc1cccc(NC(=O)C(Cl)Cl)c1`, for which the pIC50 in the data set on BGC-823 is 3.76; with KB, 5.20; with A549 [1], 4.95; in the data set with Bel-7402, 5.32.

`O=C(Nc1cccc([N+](=O)[O-])c1)C(Cl)Cl`: the pIC50 in the data set with BGC-823 was 3.91; with KB, 4.35; in the data set with A549 [1], 4.74; in the data set on Bel-7402, 4.80.

`COc1cccc(NC(=O)C(Cl)Cl)c1`: the pIC50 was 3.75 with BGC-823, 4.24 in the data set with KB, 4.59 in the data set with A549 [1] and 4.26 in the data set with Bel-7402.

On to `O=C(Nc1cccc(C(F)(F)F)c1)C(Cl)Cl`, for which the pIC50 in the data set on BGC-823 is 3.85; in the data set on KB, 5.05; in the data set with A549 [1], 4.91; with Bel-7402 it was 5.22.

`O=C(Nc1cccc(OC(F)(F)F)c1)C(Cl)Cl`: the negative-log IC50 (pIC50) was 3.85 in the data set on BGC-823, 5.13 in the data set on KB, 4.82 with A549 [1] and 4.99 in the data set with Bel-7402.

Take `O=C(Nc1cccc(SC(F)(F)F)c1)C(Cl)Cl`: the negative logarithm of the IC50 (pIC50) was 3.91 in the data set on BGC-823, 5.32 with KB, 4.85 in the data set with A549 [1] and 5.18 in the data set on Bel-7402.

`O=C(Nc1cccc(S(=O)(=O)C(F)(F)F)c1)C(Cl)Cl`: the negative logarithm of the IC50 (pIC50) with BGC-823 was 4.19; in the data set with KB it was 4.69; in the data set on A549 [1], 5.19; with Bel-7402 it was 5.05.

Turning to `Cc1ccc(NC(=O)C(Cl)Cl)cc1`, the pIC50 in the data set with A549 [1] is 4.31.

With `O=C(Nc1ccc(F)cc1)C(Cl)Cl`, in the data set with A549 [1], the pIC50 is 4.16.

Take `O=C(Nc1ccc(Cl)cc1)C(Cl)Cl`: the pIC50 with KB is 4.22; in the data set with A549 [1], 4.69; in the data set on Bel-7402, 4.30.

Consider `O=C(Nc1ccc(Br)cc1)C(Cl)Cl`, for which the pIC50 in the data set on KB is 4.66; in the data set on A549 [1], 4.86; in the data set on Bel-7402, 5.01.

For the molecule `O=C(Nc1ccc(I)cc1)C(Cl)Cl`, the pIC50 in the data set with BGC-823 was 3.65; in the data set on KB, 4.18; in the data set on A549 [1], 4.90; in the data set on Bel-7402, 4.92.

Regarding `O=C(Nc1ccc([N+](=O)[O-])cc1)C(Cl)Cl`, the negative logarithm of the IC50 (pIC50) with BGC-823 is 3.72; in the data set on KB, 4.22; in the data set on A549 [1] it was 4.46; in the data set on Bel-7402, 4.53.

Turning to `COc1ccc(NC(=O)C(Cl)Cl)cc1`, the pIC50 with KB was 3.56; in the data set on A549 [1] it was 4.09; with Bel-7402 it was 3.72.

As for `O=C(Nc1ccc(SC(F)(F)F)cc1)C(Cl)Cl`, the pIC50 in the data set with BGC-823 is 3.69; with KB, 5.68; in the data set on A549 [1], 4.98; in the data set with Bel-7402 it was 5.44.

`O=C(Nc1ccc(S(=O)(=O)C(F)(F)F)cc1)C(Cl)Cl`: the pIC50 is 3.83 with BGC-823, 5.01 with KB, 5.07 in the data set on A549 [1] and 4.14 in the data set on Bel-7402.

With `O=C(Nc1cccc(Cl)c1Cl)C(Cl)Cl`, the results for the pIC50 in the data set on KB and in the data set on Bel-7402 were 3.66 and 3.74, respectively.

Consider `O=C(Nc1ccc(Cl)c(Cl)c1)C(Cl)Cl`, for which the pIC50 was 3.75 in the data set with BGC-823, 5.15 in the data set on KB, 5.29 with A549 [1] and 5.13 in the data set on Bel-7402.

`O=C(Nc1cc(Cl)cc(Cl)c1)C(Cl)Cl`: the pIC50 was 4.22 in the data set with BGC-823, 5.34 in the data set with KB, 5.36 with A549 [1] and 5.33 in the data set on Bel-7402.

Take `O=C(Nc1cc(Cl)ccc1Cl)C(Cl)Cl`: the pIC50 was 4.94 in the data set with KB, 4.91 in the data set with A549 [1] and 4.74 with Bel-7402.

Take `O=C(Nc1cccc(S(=O)(=O)c2cccc(NC(=O)C(Cl)Cl)c2)c1)C(Cl)Cl`: the pIC50 in the data set on BGC-823 was 3.70; in the data set with KB it was 4.62; with A549 [1] it was 5.23; in the data set on Bel-7402 it was 4.80.

Turning to `O=C(Nc1ccccc1Cl)C(Cl)Cl`, the pIC50 in the data set with A549 [1] was 4.30.

Consider `O=C([O-])C(Cl)Cl.[Na+]` [SODIUM DICHLOROACETATE], for which the pIC50 is 2.98 in the data set with BGC-823, 2.85 with KB, 3.00 in the data set on A549 [1] and 3.07 with Bel-7402.
